Source: publication PMC3313684 (Journal of Natural Products, 2012)
Values after ≈ are worked out from the molar mass of the structure shown. Like-named read-outs stand apart in the source and are kept apart here.

Key:
KAT-4 cells = assay: Anaplastic thyroid carcinoma cell line inhibition, KAT-4; type: cell-based, human; settings: for GI50: Homo sapiens, KAT-4, read-out: KAT-4 GI50
How it was run: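 Growth inhibition by the NCI sulforhodamine B method. Cells were plated in RPMI1640 with 5% fetal bovine serum and grown 24 h. Serial dilutions of test compound were then added for 48 h. Plates were fixed with trichloroacetic acid, stained with sulforhodamine B and read by plate reader. GI50 is the concentration giving a 50% drop in net protein increase, calculated from optical density data.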

Neisseria gonorrhoeae [1] = assay: Antimicrobial susceptibility, Neisseria gonorrhoeae; type: cell-based; settings: for MIC: Neisseria gonorrhoeae, read-out: MIC Neisseria gonorrhoeae; for MIC Neisseria gonorrhoeae: broth microdilution
How it was run: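 Neisseria gonorrhoeae ATCC 49226 tested by broth microdilution following standard bacterial dilution guidelines. MIC taken as the lowest concentration inhibiting all visible growth (optically clear). Assays repeated on separate days.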

Micrococcus luteus [2] = settings: previously shown; cited from earlier work
Neisseria gonorrhoeae [3] = settings: previously shown; cited from earlier work
Micrococcus luteus [4] = assay: Antimicrobial susceptibility, Micrococcus luteus; type: cell-based; settings: read-out: MIC Micrococcus luteus
How it was run: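 Broth microdilution susceptibility to an established standard for aerobic bacteria, strain Presque Isle 456. Test compound was reconstituted in a small volume of sterile DMSO and diluted in medium just before the assay. MIC was the lowest concentration that stopped all visible growth (optically clear). Assays were repeated on separate days.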

SW1736 cells = assay: Anaplastic thyroid carcinoma cell line inhibition, SW1736; type: cell-based, human
[5] = system: human umbilical vein endothelial cells (HUVEC); assay: HUVEC Matrigel cord formation assay; type: cell-based; settings: 0.001 μg/mL, 24 h
tubulin = assay: Inhibition of [3H]colchicine binding to tubulin; settings: 10 μM compound, 1.0 μM tubulin, 5.0 μM [3H]colchicine

For COc1ccc(/C=C\c2cc(I)c(OC)c(I)c2)cc1OP(=O)([O-])[O-].[K+].[K+] [12a, Potassium 3,5-Diiodo-4,4′dimethoxy-Z-stilbene 3′-O-phosphate], the GI50 (KAT-4 cells) was 0.38 to 0.44 µg/mL, the “times less inhibitory than the phenols 9a and 9c” value (KAT-4 cells; KAT-4) was 10 × and the MIC (Neisseria gonorrhoeae [1]) was 0.5 to 4 µg/mL.

In the case of “Tryptophan-OMe 3-Iodo-4,4′,5-trimethoxy-Z-stilbene 3′-O-phosphate [11g]”, the “MIC Neisseria gonorrhoeae” value (Neisseria gonorrhoeae [1]) is reported as 4 to 8 µg/mL.

For “Tryptophan-OMe 3,5-Diiodo-4,4′-dimethoxy-Z-stilbene 3′-O-phosphate [12g]”, the “MIC Neisseria gonorrhoeae” value (Neisseria gonorrhoeae [1]) was under 0.5 µg/mL.

For COc1ccc(/C=C\c2cc(OC)c(OC)c(OC)c2)cc1OP(=O)([O-])[O-].[Na+].[Na+] [1b, fosbretabulin], the “MIC Micrococcus luteus” value (Micrococcus luteus [2]) is given as 25-100 μg/disk and the “MIC Neisseria gonorrhoeae” value (Neisseria gonorrhoeae [3]) is given as 25-100 μg/disk.

In the case of “Piperdine 3,5-Diiodo-4,4′-dimethoxy-Z-stilbene 3′-O-phosphate [12e]”, the “MIC Neisseria gonorrhoeae” value (Neisseria gonorrhoeae [1]) is reported as under 0.5 µg/mL.

With C1COCCN1.COc1ccc(/C=C\c2cc(I)c(OC)c(I)c2)cc1OP(=O)(O)O [12d, Morpholine 3,5-Diiodo-4,4′-dimethoxy-Z-stilbene 3′-O-phosphate] the “MIC Neisseria gonorrhoeae” value (Neisseria gonorrhoeae [1]) was under 0.5 µg/mL.

For COc1ccc(/C=C\c2cc(I)c(OC)c(OC)c2)cc1OP(=O)([O-])[O-].[K+].[K+] [11a, Potassium 3-Iodo-4,4′,5-trimethoxy-Z-stilbene 3′-O-phosphate], the GI50 (KAT-4 cells) was 0.37 to 0.43 µg/mL.

For COc1ccc(/C=C\c2cc(I)c(OC)c(I)c2)cc1O [9c, 3,5-Diiodo-4,4′-dimethoxy-3′-hydroxy-Z-stilbene], the MIC (Micrococcus luteus [4]) was 4 to 16 µg/mL (≈ 7.87 to 31.5 µM), the “times less active against the SW1736 line than against KAT-4” value (SW1736 cells) was 100 × and the “cord lengths and junction numbers” value [5] was “markedly reduced”. The “inhibition of colchicine binding to tubulin, % inhibition ± SD” value (tubulin) was 100 ± 0.3% and the GI50 (KAT-4 cells) was 0.039 to 0.063 µg/mL (≈ 0.0768 to 0.124 µM).

In the case of “Tris 3,5-Diiodo-4,4′dimethoxy-Z-stilbene 3′-O-phosphate [12h]”, the “MIC Neisseria gonorrhoeae” value (Neisseria gonorrhoeae [1]) is reported as under 0.5 to 2 µg/mL.

For COc1ccc(/C=C\c2cc(OC)c(OC)c(OC)c2)cc1O [1a, combretastatin A-4], the “MIC Micrococcus luteus” value (Micrococcus luteus [2]) is given as 25-100 μg/disk and the “MIC Neisseria gonorrhoeae” value (Neisseria gonorrhoeae [3]) is given as 25-100 μg/disk.

In the case of “Tris 3-Iodo-4,4′,5-trimethoxy-Z-stilbene 3′-O-phosphate [11h]”, the “MIC Neisseria gonorrhoeae” value (Neisseria gonorrhoeae [1]) is reported as 32 to 64 µg/mL.

In the case of “Morpholine 3-Iodo-4,4′,5-trimethoxy-Z-stilbene 3′-O-phosphate [11d]”, the “MIC Neisseria gonorrhoeae” value (Neisseria gonorrhoeae [1]) is reported as 16 to 32 µg/mL.

COc1ccc(/C=C\c2cc(I)c(OC)c(I)c2)cc1OP(=O)([O-])[O-].[Na+].[Na+] [12b, Sodium 3,5-Diiodo-4,4′-dimethoxy-Z-stilbene 3′-O-phosphate] showed an MIC (Neisseria gonorrhoeae [1]) of 32 to 64 µg/mL.

With COc1ccc(/C=C\c2cc(I)c(OC)c(OC)c2)cc1O [9a, 3-Iodo-4,4′,5-trimethoxy-3′-hydroxy-Z-stilbene] the MIC (Micrococcus luteus [4]) was 2 to 4 µg/mL (≈ 4.85 to 9.7 µM), the “times less active against the SW1736 line than against KAT-4” value (SW1736 cells) was 100 × and the “cord lengths and junction numbers” value [5] was “markedly reduced”. For the same molecule, the “inhibition of colchicine binding to tubulin, % inhibition ± SD” value (tubulin) was 100 ± 0.8%.

In the case of “Glycine-OMe 3,5-Diiodo-4,4′-dimethoxy-Z-stilbene 3′-O-phosphate [12f]”, the “MIC Neisseria gonorrhoeae” value (Neisseria gonorrhoeae [1]) is reported as under 0.5 to 1 µg/mL.

For COc1ccc(/C=C\c2cc(I)c(OC)c(I)c2)cc1OP(=O)([O-])[O-].[Li+].[Li+] [12c, Lithium 3,5-Diiodo-4,4′-dimethoxy-Z-stilbene 3′-O-phosphate], the MIC (Neisseria gonorrhoeae [1]) was 0.5 to 2 µg/mL.
